ChEMBL document CHEMBL4184225, “Discovery of selective 2,4-diaminoquinazoline toll-like receptor 7 (TLR 7) agonists” (Bioorg Med Chem Lett, 2018)

How the values were obtained:
Rattus norvegicus = assay: Plasma clearance in Sprague-Dawley rat at 2.5 mg/kg, iv relative hepatic blood flow; assay type: ADME, organism-based; details: in vivo
[1] = Tmax in C57BL/6 mouse at 5 mg/kg, po administered as single dose; assay type: ADME, organism-based; details: in vivo
Method in brief: (§1)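 Healthy C57BL/6 mice given a single oral dose (1 or 5 mg/kg). Plasma and liver drug levels measured over time to give Tmax, Cmax and AUC0-last. Three mice per time point, reported as geometric mean.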

[2] = Cmax in C57BL/6 mouse liver at 5 mg/kg, po administered as single dose; assay type: ADME, organism-based; design: dose 5 mg/kg, route oral; details: in vivo; method in brief: as §1
[3] = AUClast in C57BL/6 mouse liver at 5 mg/kg, po administered as single dose; assay type: ADME, organism-based; details: in vivo; method in brief: as §1
[4] = Cmax in C57BL/6 mouse plasma at 5 mg/kg, po administered as single dose; assay type: ADME, organism-based; design: dose 5 mg/kg, route oral; method in brief: as §1
Mus musculus [5] = assay: Induction of IFN-alpha production in C57BL/6 mouse liver assessed as time for peak induction of IFN-alpha at 5 mg/kg, po administered as single dose by ELISA; assay type: functional
Method in brief: (§2)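 Healthy C57BL/6 mice given a single oral dose (1 or 5 mg/kg). Mouse IFN-α measured by ELISA in plasma and liver homogenates over time. Peak level (Fmax) and time of peak recorded. Three mice per time point, reported as geometric mean.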

Mus musculus [6] = assay: Induction of IFN-alpha production in C57BL/6 mouse plasma assessed as time for peak induction of IFN-alpha at 5 mg/kg, po administered as single dose by ELISA; assay type: functional; method in brief: as §2
[7] = AUClast in C57BL/6 mouse plasma at 5 mg/kg, po administered as single dose; assay type: ADME, organism-based; design: dose 5 mg/kg, route oral, time 0 - last; method in brief: as §1
Mus musculus [8] = assay: Induction of IFN-alpha production in C57BL/6 mouse liver assessed as peak IFN-alpha level at 5 mg/kg, po administered as single dose by ELISA; assay type: functional; method in brief: as §2
[9] = Ratio of drug level in liver to plasma in C57BL/6 mouse at 1 mg/kg, po administered as single dose; assay type: ADME, organism-based; details: liver and plasma, 5 mg/kg, in the assay text read “5 mg/kg” for “1 mg/kg”
Method in brief: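 Single oral dose to healthy C57BL/6 mice. Liver and plasma drug exposure measured, three mice per time point as geometric mean, and expressed as liver-to-plasma ratio.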

Mus musculus [10] = assay: Induction of IFN-alpha production in C57BL/6 mouse plasma assessed as time for peak induction of IFN-alpha at 1 mg/kg, po administered as single dose by ELISA; assay type: functional; method in brief: as §2
Mus musculus [11] = assay: Induction of IFN-alpha production in C57BL/6 mouse liver assessed as peak IFN-alpha level at 1 mg/kg, po administered as single dose by ELISA; assay type: functional; method in brief: as §2
[12] = Tmax in C57BL/6 mouse at 1 mg/kg, po administered as single dose; assay type: ADME, organism-based; details: in vivo; method in brief: as §1
[13] = AUClast in C57BL/6 mouse plasma at 1 mg/kg, po administered as single dose; assay type: ADME, organism-based; design: dose 1 mg/kg, time 0 - last, route oral; method in brief: as §1
Mus musculus [14] = assay: Induction of IFN-alpha production in C57BL/6 mouse liver assessed as time for peak induction of IFN-alpha at 1 mg/kg, po administered as single dose by ELISA; assay type: functional; method in brief: as §2
Mus musculus [15] = assay: Induction of IFN-alpha production in C57BL/6 mouse plasma assessed as peak IFN-alpha level at 1 mg/kg, po administered as single dose by ELISA; assay type: functional; method in brief: as §2
[16] = Cmax in C57BL/6 mouse plasma at 1 mg/kg, po administered as single dose; assay type: ADME, organism-based; design: dose 1 mg/kg, route oral; method in brief: as §1
[17] = AUClast in C57BL/6 mouse liver at 1 mg/kg, po administered as single dose; assay type: ADME, organism-based; design: dose 1 mg/kg, time 0 - last, route oral; method in brief: as §1
[18] = Cmax in C57BL/6 mouse liver at 1 mg/kg, po administered as single dose; assay type: ADME, organism-based; design: dose 1 mg/kg, route oral; method in brief: as §1

## CCCCNc1nc(N)nc2cccc(C(=O)N(C)Cc3ccccc3)c12
Rattus norvegicus
  CL: 79%

## CCCCNc1nc(N)nc2cccc(C(=O)N[C@@H](C)c3ccccc3)c12
[1]
  Tmax: 60 min
[2]
  Cmax: 3230 ng/g
[3]
  AUClast: 6619 ng·h/g
[4]
  Cmax: 142 ng/mL
Mus musculus [5]
  Time: 4 h
Mus musculus [6]
  Time: 4 h
[7]
  AUC(0-t): 365 ng·h/mL
Mus musculus [8]
  Fmax: 325 pg/mg
[9]
  Kp: 23

## CCCCNc1nc(N)nc2ccccc12
Mus musculus [10]
  Time: 1 h
Mus musculus [11]
  Fmax: 200 pg/mg
[12]
  Tmax: 30 min
[13]
  AUC(0-t): 3 ng·h/mL
Mus musculus [14]
  Time: 1 h
Mus musculus [15]
  Fmax: 315 pg/mL
[16]
  Cmax: 3 ng/mL
[17]
  AUC(0-t): 133 ng·h/mL
[18]
  Cmax: 207 ng/mL
